Test [1] has as its system Thoracic aorta. Kind of test: Vasodilatory activity in Wistar rat endothelium-intact thoracic aorta assessed as inhibition of norepinephrine-induced contraction at 100 uM after 20 mins by organ-bath technique. It counts as functional. The essentials:
(§1)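 Rat aortic rings in Krebs-Henseleit solution, equilibrated 2 h at 1.5 g basal tension with bath changes every 20 min. Endothelium taken as intact when acetylcholine (1 × 10^-5 mmol) relaxed norepinephrine-precontracted rings by more than 80%. Rings were precontracted with norepinephrine bitartrate (1 × 10^-6 mM) before compound addition. Response is expressed as percent of maximal control norepinephrine contraction. Mean ± SEM, paired t-test.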

The subject of test [2] is Thoracic aorta. Kind of test: Vasodilatory activity in Wistar rat endothelium-intact thoracic aorta assessed as inhibition of norepinephrine-induced contraction after 20 mins by organ-bath technique. It counts as functional, tissue-based. The essentials:
as §1

For the compound `Cc1c(C(c2ccc([S+](C)[O-])cc2)c2oc3c(c2C)C(=O)C(=O)c2c-3ccc3c2CCCC3(C)C)oc2c1C(=O)C(=O)c1c-2ccc2c1CCCC2(C)C` (stereo not given), the inhibition at 100 µM in the test on Thoracic aorta [1] is 10.3%. Still for that read-out and setting: the figure for `Cc1c(C(c2ccc(O)cc2)c2oc3c(c2C)C(=O)C(=O)c2c-3ccc3c2CCCC3(C)C)oc2c1C(=O)C(=O)c1c-2ccc2c1CCCC2(C)C` is 15.2%; for `COc1ccc(C(c2oc3c(c2C)C(=O)C(=O)c2c-3ccc3c2CCCC3(C)C)c2oc3c(c2C)C(=O)C(=O)c2c-3ccc3c2CCCC3(C)C)cc1` it is 11%; for `Cc1c(C(c2ccc(O)c(O)c2)c2oc3c(c2C)C(=O)C(=O)c2c-3ccc3c2CCCC3(C)C)oc2c1C(=O)C(=O)c1c-2ccc2c1CCCC2(C)C` it is -0.86%. Turning to `CC(CO)C1=C(O)C(=O)c2c(ccc3c2CCCC3(C)C)C1=O` (stereo not given), in the test on Thoracic aorta [1], the inhibition at 100 µM came to 59.2%. Besides, in the test on Thoracic aorta [2], the IC50 came to 480 µM and the inhibition entry was “Dose-dependent effect”. For the compound `Cc1c(C(c2cccc(Cl)c2)c2oc3c(c2C)C(=O)C(=O)c2c-3ccc3c2CCCC3(C)C)oc2c1C(=O)C(=O)c1c-2ccc2c1CCCC2(C)C`, in the test with Thoracic aorta [1], the inhibition at 100 µM was 56%. In the test on Thoracic aorta [2], the 50% inhibitory concentration (IC50) came out at 260 µM and the inhibition entry is “Dose-dependent effect”. With `Cc1c(C(c2cccc([N+](=O)[O-])c2)c2oc3c(c2C)C(=O)C(=O)c2c-3ccc3c2CCCC3(C)C)oc2c1C(=O)C(=O)c1c-2ccc2c1CCCC2(C)C`, the inhibition at 100 µM in the test on Thoracic aorta [1] was 18.8%. Same read-out and setting: then `Cc1c(C(c2ccccc2)c2oc3c(c2C)C(=O)C(=O)c2c-3ccc3c2CCCC3(C)C)oc2c1C(=O)C(=O)c1c-2ccc2c1CCCC2(C)C`, with 2.95%. Take `Cc1c(C(c2ccc(Cl)cc2)c2oc3c(c2C)C(=O)C(=O)c2c-3ccc3c2CCCC3(C)C)oc2c1C(=O)C(=O)c1c-2ccc2c1CCCC2(C)C`: in the test with Thoracic aorta [1], the inhibition at 100 µM came to 1%. Same read-out and setting: the figure for `Cc1c(C(c2ccccc2Cl)c2oc3c(c2C)C(=O)C(=O)c2c-3ccc3c2CCCC3(C)C)oc2c1C(=O)C(=O)c1c-2ccc2c1CCCC2(C)C` is -29.2%; for `Cc1coc2c1C(=O)C(=O)c1c-2ccc2c1CCCC2(C)C` [TANSHINONE IIA] it is 2.92%. For `COc1cc(C(c2oc3c(c2C)C(=O)C(=O)c2c-3ccc3c2CCCC3(C)C)c2oc3c(c2C)C(=O)C(=O)c2c-3ccc3c2CCCC3(C)C)ccc1O`, in the test with Thoracic aorta [1], the inhibition at 100 µM turned out to be 42.8%. In the test with Thoracic aorta [2], the concentration for half-maximal inhibition (IC50) stood at 130 µM and the inhibition entry was “Dose-dependent effect”.

On to `Cc1c(Br)oc2c1C(=O)C(=O)c1c-2ccc2c1CCCC2(C)C`, for which the inhibition at 100 µM in the test on Thoracic aorta [1] worked out at 4.24%. On the same count and under the same terms, then `Cc1c(C(c2ccc([N+](=O)[O-])cc2)c2oc3c(c2C)C(=O)C(=O)c2c-3ccc3c2CCCC3(C)C)oc2c1C(=O)C(=O)c1c-2ccc2c1CCCC2(C)C`, with 11.4%.

One may read the inhibition as the relative decrease from the control value, in per cent. For orientation: IC50 means the concentration at which inhibition is half-maximal.

The record behind these values is ChEMBL document CHEMBL1208775, “Synthesis and vasodilative activity of tanshinone IIA derivatives” (Bioorg Med Chem Lett, 2010).
